The source made the active and inactive calls.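 Rule for the calls: active = radiolabeled lipid uptake into receptor liposomes lowered versus untreated receptor liposomes, like the reference inhibitor; inactive = the rest.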

From PubChem BioAssay AID602155 (Broad Institute, 2011) come the findings set out here.

Scavenger receptor class B member 1 (Mus musculus), sequence (Q61009 whole entry, looked up): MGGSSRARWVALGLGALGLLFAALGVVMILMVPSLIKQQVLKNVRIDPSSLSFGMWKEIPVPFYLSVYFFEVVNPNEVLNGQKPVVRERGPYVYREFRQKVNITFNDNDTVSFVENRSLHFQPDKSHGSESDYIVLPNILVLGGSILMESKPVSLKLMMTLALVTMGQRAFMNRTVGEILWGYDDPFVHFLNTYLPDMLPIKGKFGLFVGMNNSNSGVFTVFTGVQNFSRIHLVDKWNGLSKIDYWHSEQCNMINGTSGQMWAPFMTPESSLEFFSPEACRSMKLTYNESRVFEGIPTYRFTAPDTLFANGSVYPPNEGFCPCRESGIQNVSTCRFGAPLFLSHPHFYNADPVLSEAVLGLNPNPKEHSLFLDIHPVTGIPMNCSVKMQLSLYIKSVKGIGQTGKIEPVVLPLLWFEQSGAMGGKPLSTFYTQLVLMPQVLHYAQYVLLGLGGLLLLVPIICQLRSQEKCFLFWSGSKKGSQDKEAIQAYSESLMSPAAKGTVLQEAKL

In this assay the target is Scavenger receptor class B member 1 (Mus musculus) (UniProt Q61009). Kind of assay: HDL cholesteryl ester transfer into SR-BI proteoliposomes – biochemical, reconstituted liposomes, [3H]CE-HDL, scintillation, dry powder, orthogonal assay for SR-BI HDL uptake inhibitor project (AID 602155). To be noted: [3H]CE-HDL selective uptake, at 1 µM, active compounds read low. In outline:
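System: murine SR-BI proteoliposomes. Probe or stimulus: [3H]CE-labeled HDL. Incubation: 60 min compound–liposome pre-incubation, then 4 h HDL at 37 °C. Evaluation: percent of control selective lipid uptake. Benchmarks: SR-BI liposomes in DMSO (100%) versus receptor-free liposomes (0%).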
Turning to `O=C(Nc1ccccc1)c1ccccc1NS(=O)(=O)c1ccc(Cl)cc1`, the lipid uptake is 128% (inactive).
The result for `CCC(=O)N1CCc2cc(-c3csc(NC(=O)c4ccco4)n3)ccc21` reads 63.1%; that for `COc1ccc(-c2nnn(CC(=O)N(C3CCCCC3)C(C)C(=O)NC3CCCC3)n2)cc1OC` (centres undefined), 46.9%; that for `CCOC(=O)N1CCC(NC(=O)c2ccc3c(c2)N(Cc2ccc(F)cc2)CCS3)CC1`, 52.9%.
